Source: ChEMBL document CHEMBL5653631, “A Potent and Selective ULK1 Inhibitor Suppresses Autophagy and Sensitizes Cancer Cells to Nutrient Stress” (iScience, 2018)

Legend:
[1] = target: T1, Beta-adrenergic receptor kinase 1 (Homo sapiens) (UniProt P25098); assay: Inhibition of human recombinant BARK1 at 40 nM in presence of ATP by radiometric assay relative to control
T1 sequence (whole entry): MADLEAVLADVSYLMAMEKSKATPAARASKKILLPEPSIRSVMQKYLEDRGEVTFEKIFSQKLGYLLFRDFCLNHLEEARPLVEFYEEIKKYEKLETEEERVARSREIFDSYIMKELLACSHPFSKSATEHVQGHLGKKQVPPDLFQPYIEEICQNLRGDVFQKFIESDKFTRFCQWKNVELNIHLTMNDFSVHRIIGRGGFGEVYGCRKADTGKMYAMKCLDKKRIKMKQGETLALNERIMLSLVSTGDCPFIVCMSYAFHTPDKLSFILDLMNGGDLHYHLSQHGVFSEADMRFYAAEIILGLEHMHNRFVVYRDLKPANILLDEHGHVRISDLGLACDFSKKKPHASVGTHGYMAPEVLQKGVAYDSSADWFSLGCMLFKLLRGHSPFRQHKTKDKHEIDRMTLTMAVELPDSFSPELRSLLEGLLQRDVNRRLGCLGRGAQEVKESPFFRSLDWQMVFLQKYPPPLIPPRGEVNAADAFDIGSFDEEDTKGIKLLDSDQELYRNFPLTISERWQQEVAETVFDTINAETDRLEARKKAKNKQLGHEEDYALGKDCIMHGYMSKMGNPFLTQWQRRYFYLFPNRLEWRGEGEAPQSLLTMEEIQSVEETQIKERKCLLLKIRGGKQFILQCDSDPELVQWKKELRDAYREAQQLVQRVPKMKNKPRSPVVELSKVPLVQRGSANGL
Summary of the method: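 Part of a radiometric in vitro activity panel of 327 recombinant human kinases. Each kinase was tested in duplicate at one inhibitor concentration. Activity remaining was expressed as a percentage of the vehicle control, and percent inhibition was taken as 100 minus that value.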

[2] = target: Casein kinase I isoform gamma-3 (Homo sapiens) (UniProt Q9Y6M4); assay: Inhibition of human recombinant CK1g3 at 40 nM related to control ULK1
[3] = target: T2, Serine/threonine-protein kinase ICK (Homo sapiens) (UniProt Q9UPZ9); assay: Inhibition of human recombinant ICK at 40 nM related to control ULK1
T2 sequence (whole entry): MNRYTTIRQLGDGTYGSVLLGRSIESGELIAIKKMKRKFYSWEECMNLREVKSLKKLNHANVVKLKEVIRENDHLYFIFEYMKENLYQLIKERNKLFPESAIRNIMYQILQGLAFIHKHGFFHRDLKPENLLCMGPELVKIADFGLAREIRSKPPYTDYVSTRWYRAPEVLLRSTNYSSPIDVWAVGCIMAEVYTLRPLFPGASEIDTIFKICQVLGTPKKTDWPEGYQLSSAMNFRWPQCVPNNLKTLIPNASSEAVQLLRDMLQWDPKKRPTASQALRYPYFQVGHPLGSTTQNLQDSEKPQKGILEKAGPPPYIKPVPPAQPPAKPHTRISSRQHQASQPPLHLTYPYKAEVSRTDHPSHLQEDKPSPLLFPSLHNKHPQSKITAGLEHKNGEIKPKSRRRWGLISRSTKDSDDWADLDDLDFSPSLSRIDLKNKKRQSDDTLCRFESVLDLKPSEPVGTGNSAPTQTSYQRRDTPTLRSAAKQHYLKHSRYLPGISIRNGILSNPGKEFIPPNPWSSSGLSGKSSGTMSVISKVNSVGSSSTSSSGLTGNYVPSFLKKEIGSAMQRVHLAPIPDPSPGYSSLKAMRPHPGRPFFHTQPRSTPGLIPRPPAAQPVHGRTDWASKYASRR

[4] = target: Tyrosine-protein kinase BTK (Homo sapiens) (UniProt Q06187); assay: Inhibition of human recombinant BTK at 15 nM in presence of ATP by radiometric assay relative to control
[5] = target: T3, Serine/threonine-protein kinase ULK3 (Homo sapiens) (UniProt Q6PHR2); assay: Inhibition of human recombinant ULK3 at 15 nM in presence of ATP by radiometric assay relative to control
T3 sequence (whole entry): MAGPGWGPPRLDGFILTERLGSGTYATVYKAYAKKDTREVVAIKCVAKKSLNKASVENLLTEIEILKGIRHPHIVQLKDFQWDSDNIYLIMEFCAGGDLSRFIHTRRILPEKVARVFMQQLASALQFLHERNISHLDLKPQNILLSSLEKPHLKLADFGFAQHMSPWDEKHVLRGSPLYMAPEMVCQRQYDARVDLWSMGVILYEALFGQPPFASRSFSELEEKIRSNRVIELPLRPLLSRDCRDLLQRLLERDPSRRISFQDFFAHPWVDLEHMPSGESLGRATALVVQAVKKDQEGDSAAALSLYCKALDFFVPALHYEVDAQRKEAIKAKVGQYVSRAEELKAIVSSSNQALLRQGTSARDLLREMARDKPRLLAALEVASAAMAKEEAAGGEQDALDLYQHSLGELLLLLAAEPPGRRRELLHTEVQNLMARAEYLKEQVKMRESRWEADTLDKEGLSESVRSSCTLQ

[6] = target: Serine/threonine-protein kinase 10 (Homo sapiens) (UniProt O94804); assay: Inhibition of human recombinant LOK at 15 nM related to control ULK1
[7] = target: Protein kinase C alpha type (Homo sapiens) (UniProt P17252); assay: Inhibition of human recombinant PKCa at 500 nM in presence of ATP by radiometric assay relative to control

Serine/threonine-protein kinase 10 (Homo sapiens), sequence (O94804 whole entry, looked up): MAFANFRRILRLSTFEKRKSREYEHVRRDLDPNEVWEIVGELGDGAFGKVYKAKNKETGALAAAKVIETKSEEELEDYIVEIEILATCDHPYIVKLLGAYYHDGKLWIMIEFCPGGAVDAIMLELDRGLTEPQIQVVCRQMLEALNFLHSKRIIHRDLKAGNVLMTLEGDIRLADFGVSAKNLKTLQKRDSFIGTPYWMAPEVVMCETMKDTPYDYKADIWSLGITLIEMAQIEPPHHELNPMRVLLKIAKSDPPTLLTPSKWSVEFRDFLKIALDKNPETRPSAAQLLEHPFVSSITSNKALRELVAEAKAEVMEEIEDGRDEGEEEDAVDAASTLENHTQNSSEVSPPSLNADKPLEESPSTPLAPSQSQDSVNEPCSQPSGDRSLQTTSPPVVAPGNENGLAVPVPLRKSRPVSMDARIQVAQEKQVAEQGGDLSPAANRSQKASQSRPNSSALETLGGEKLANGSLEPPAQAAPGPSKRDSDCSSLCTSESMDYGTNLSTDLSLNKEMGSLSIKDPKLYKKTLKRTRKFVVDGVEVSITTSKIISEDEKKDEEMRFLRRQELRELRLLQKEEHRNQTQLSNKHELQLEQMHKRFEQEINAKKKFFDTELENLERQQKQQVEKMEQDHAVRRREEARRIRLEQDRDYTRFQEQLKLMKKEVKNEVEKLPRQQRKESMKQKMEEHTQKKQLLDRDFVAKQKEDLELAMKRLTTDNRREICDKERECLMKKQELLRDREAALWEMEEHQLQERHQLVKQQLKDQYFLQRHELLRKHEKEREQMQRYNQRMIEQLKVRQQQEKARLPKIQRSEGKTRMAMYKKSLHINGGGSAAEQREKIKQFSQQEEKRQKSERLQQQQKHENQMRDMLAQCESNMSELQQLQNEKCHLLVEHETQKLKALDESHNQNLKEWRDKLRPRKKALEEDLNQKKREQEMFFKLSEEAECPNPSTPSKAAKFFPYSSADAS
Tyrosine-protein kinase BTK (Homo sapiens), sequence (Q06187 whole entry): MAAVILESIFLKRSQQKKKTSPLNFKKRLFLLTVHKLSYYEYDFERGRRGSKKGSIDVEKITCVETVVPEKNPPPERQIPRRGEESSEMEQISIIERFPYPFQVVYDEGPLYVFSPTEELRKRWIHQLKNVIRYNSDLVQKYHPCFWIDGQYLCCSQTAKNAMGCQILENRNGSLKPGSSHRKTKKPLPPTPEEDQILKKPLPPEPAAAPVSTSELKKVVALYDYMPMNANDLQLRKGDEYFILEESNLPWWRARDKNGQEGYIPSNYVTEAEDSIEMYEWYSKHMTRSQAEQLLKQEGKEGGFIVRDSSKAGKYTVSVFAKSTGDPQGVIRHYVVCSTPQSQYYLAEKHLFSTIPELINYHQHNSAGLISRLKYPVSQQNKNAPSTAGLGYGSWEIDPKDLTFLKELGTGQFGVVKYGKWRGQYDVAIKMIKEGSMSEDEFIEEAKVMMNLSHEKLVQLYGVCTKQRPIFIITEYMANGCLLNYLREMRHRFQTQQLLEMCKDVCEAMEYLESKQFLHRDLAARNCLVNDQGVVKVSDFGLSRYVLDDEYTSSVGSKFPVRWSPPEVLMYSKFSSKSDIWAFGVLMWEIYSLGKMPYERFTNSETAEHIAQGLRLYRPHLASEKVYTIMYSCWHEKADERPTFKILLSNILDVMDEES
Casein kinase I isoform gamma-3 (Homo sapiens), sequence (Q9Y6M4 whole entry, looked up, canonical isoform): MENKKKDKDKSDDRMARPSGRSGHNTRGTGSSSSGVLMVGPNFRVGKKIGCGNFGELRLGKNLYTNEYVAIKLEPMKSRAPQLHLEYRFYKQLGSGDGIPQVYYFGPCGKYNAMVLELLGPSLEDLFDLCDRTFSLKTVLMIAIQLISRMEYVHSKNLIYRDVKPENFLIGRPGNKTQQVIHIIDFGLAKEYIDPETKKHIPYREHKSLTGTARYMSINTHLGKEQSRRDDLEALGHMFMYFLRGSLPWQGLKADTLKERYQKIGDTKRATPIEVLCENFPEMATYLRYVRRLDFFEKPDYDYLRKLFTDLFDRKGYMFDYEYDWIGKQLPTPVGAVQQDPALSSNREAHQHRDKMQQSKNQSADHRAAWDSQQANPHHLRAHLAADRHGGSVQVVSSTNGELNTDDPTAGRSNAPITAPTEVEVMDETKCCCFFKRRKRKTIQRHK

Compound: O=C(N[C@@H](C1CC1)C(F)(F)F)c1cc(-c2cnn3cc(-c4ccc(F)cc4)cnc23)cs1
- inhibition [1]: 3%
- fold change (FC) [2]: 0.05
- fold change (FC) [3]: 0

Compound: CC(C)[C@H](NC(=O)c1cc(-c2cnn3cc(-c4ccc(OCCN5CCCCC5)cc4)cnc23)cs1)C(F)(F)F
- inhibition [4]: 0%
- inhibition [5]: 40%
- fold change (FC) [6]: 0

Compound: CNC(=O)c1ccccc1Oc1nc(Nc2cc(OC)c(OC)c(OC)c2)ncc1Br
- inhibition [7]: 0%
